The text below walks through data of ChEMBL document CHEMBL2440054, “Largazole Arrests Cell Cycle at G1 Phase and Triggers Proteasomal Degradation of E2F1 in Lung Cancer Cells” (ACS Med Chem Lett, 2013).

Test [1] is described as follows: Cytotoxicity against human SPCA1 cells after 48 hrs by CCK-8 assay. The class given is functional, cell-based. The note with it: SPCA1, 48 h. The method, boiled down:
(§1)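 Cells treated with a range of largazole concentrations for 48 h. Proliferation read by CCK-8 assay; IC50 derived from the concentration series.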
(Tetrazolium dyes change colour on reduction, which living cells bring about.)

For test [2], the system named is A549. The test is described as follows: Upregulation of p21 mRNA expression in human A549 cells at 0.1 uM after 12 hrs by RT-PCR analysis. The test is classed as functional, cell-based. The method, boiled down: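 A549 cells at 0.1 μM over a time course. RNA extracted, and p21 mRNA assessed by RT-PCR with specific primers.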
Test [3] has as its target Transcription factor E2F1 (Homo sapiens) (UniProt Q01094). Kind of test: Induction of E2F1 degradation in human 16HBE cells at 0.1 uM after 12 to 24 hrs by Western blotting analysis. The test is classed as cell-based. A digest of the protocol:
(§2)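 Each cell line (16-HBE, 95D, L78, H1975, H460) treated with 0.1 μM largazole for indicated times. Lysates Western blotted for E2F1.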

For test [4], the system named is NCI-H460. Kind of test: Cell cycle arrest in human NCI-H460 cells assessed as accumulation at G2 phase at 0.06 uM after 24 hrs by propidium iodide staining-based flow cytometric analysis (reference value: 9.5%). The class given is functional.
For test [5], the system named is A549. The test is described as follows: Upregulation of p27 protein expression in human A549 cells at 0.1 uM after 12 hrs by Western blotting analysis. The class given is functional, cell-based. The method, boiled down:
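A549 cells exposed to 0.1 μM over a time course, then lysed and Western blotted for G1 regulators including p21 and p27.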
In general terms: A western blot detects proteins with antibodies after separation by electrophoresis.

Test [6] has as its target T1, Retinoblastoma-associated protein (Homo sapiens) (UniProt P06400).
T1 sequence (whole entry): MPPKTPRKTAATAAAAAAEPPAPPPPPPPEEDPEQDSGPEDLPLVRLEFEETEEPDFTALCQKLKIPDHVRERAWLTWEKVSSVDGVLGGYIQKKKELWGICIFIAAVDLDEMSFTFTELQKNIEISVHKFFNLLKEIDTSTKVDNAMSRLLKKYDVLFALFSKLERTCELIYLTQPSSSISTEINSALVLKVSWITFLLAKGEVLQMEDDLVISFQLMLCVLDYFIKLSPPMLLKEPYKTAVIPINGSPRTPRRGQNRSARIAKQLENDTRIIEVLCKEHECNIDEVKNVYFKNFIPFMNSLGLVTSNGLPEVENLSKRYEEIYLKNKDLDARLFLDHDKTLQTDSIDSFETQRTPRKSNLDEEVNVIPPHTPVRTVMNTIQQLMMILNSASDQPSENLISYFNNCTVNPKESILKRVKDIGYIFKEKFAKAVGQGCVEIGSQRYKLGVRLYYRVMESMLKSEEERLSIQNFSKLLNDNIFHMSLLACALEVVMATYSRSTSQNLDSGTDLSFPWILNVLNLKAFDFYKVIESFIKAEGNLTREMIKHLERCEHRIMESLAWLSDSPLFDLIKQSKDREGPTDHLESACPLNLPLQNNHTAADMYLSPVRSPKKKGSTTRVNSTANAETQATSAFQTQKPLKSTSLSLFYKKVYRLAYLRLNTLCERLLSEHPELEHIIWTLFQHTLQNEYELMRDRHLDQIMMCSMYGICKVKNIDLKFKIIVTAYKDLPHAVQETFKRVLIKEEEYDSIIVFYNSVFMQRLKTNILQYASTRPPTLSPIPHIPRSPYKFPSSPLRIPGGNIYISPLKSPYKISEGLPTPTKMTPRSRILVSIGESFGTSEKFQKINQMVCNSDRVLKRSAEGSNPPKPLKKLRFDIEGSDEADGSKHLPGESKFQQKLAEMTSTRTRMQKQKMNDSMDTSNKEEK
Kind of test: Dephosphorylation of Rb in human A549 cells assessed as increase in Rb-E2F1 interaction at 0.1 uM after 8 hrs by immunoprecipitation and Western blotting analysis. The test is classed as cell-based. A digest of the protocol:
(§3)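 A549 cells treated with 0.1 μM largazole for 8 h and lysed. Lysates immunoprecipitated, then Western blotted with the indicated antibodies.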

The subject of test [7] is NCI-H460. Kind of test: Cytotoxicity against human NCI-H460 cells after 48 hrs by CCK-8 assay. The class given is functional, cell-based. The note with it: NCI-H460, 48 h. A digest of the protocol: as §1
The target of test [8] is Transcription factor E2F1 (Homo sapiens) (UniProt Q01094). Kind of test: Induction of E2F1 degradation in human 95-D cells at 0.1 uM after 12 to 24 hrs by Western blotting analysis. The test is classed as cell-based. A digest of the protocol:
as §2

In test [9] the test system is A549. Kind of test: Effect on CDK4 protein expression in human A549 cells at 0.1 uM after 6 to 36 hrs by Western blotting analysis. The test is classed as functional, cell-based. A digest of the protocol: (§4)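 A549 cells exposed to 0.1 μM largazole over a time course, lysed, and Western blotted for cyclin D1, CDK2, CDK4, p21 and p27.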
Test [10] concerns the target Transcription factor E2F1 (Homo sapiens) (UniProt Q01094). The test is described as follows: Induction of E2F1 degradation in human L78 cells at 0.1 uM after 12 to 24 hrs by Western blotting analysis. The class given is cell-based. The method, boiled down:
as §2

The test system of test [11] is A549. Kind of test: Upregulation of p21 protein expression in human A549 cells at 0.1 uM after 6 hrs by Western blotting analysis in presence of Hsp90 inhibitor 17-AAG. The class given is functional, cell-based. The method, boiled down: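 A549 cells treated 6 h with 0.1 μM, with or without 1 μM 17-AAG, then lysed and Western blotted. p21 quantified by densitometry and normalized to β-actin.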

In test [12] the test system is A549. Kind of test: Effect on cyclin D1 protein expression in human A549 cells at 0.1 uM after 6 to 36 hrs by Western blotting analysis. The test is classed as functional, cell-based. The method, boiled down:
as §4

The test system of test [13] is A549. Kind of test: Cytotoxicity against human A549 cells after 48 hrs by CCK-8 assay. The test is classed as functional, cell-based. To be noted: A549, 48 h. The method, boiled down: as §1
The target in test [14] is T1, Retinoblastoma-associated protein (Homo sapiens). The test is described as follows: Dephosphorylation of Rb in human A549 cells assessed as increase in E2F1-HDAC1 interaction at 0.1 uM after 8 hrs by immunoprecipitation and Western blotting analysis. The test is classed as cell-based. A digest of the protocol:
as §3

pIC50: −log10 of the molar value. Activity calls are given as the source filed them. The rule behind the calls is not given here.

Transcription factor E2F1 (Homo sapiens), sequence (Q01094 whole entry): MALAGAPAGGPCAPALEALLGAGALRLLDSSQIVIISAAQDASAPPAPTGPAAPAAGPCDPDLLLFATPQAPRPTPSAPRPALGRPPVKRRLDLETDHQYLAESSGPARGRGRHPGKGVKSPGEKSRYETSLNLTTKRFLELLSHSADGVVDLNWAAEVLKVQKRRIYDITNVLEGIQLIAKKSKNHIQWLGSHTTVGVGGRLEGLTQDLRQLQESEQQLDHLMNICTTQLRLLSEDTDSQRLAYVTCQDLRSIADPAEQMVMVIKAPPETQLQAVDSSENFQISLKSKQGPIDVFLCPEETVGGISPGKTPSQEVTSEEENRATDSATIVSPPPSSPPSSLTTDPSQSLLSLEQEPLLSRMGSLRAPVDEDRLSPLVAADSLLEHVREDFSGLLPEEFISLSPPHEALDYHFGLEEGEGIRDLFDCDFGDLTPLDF

On to `CCCCCCCC(=O)SCC/C=C/[C@@H]1CC(=O)NCc2nc(cs2)C2=N[C@@](C)(CS2)C(=O)N[C@@H](C(C)C)C(=O)O1` [LARGAZOLE], for which the pIC50 in [1] is 6.85; in the test with NCI-H460 [7], 6.92; in the test on A549 [13], 7.11. In addition, the outcome (in the test with A549 [2]; in the test with A549 [5]; in [6]; in test [8]; in test [10]; in test [14]) was Active. Moreover, the outcome (in test [3]; with A549 [9]; with A549 [11]; in the test with A549 [12]) was inactive. Moreover, the Activity with NCI-H460 [4] worked out at 10.8%.

Broadly, the pIC50 is the IC50 on a negative log10 scale, so that one unit is a factor of ten. A low value points to a high IC50.
